{"source": "ChEMBL document CHEMBL1933001", "about": "“LDV peptidomimetics equipped with biotinylated spacer-arms: synthesis and biological evaluation on CCRF-CEM cell line” (Bioorg Med Chem Lett, 2012)", "key": {"[1]": {"target": "T1, Integrin alpha-4/beta-1 (Homo sapiens, UniProt P05556+P13612)", "T1 sequence (P05556 whole entry)": "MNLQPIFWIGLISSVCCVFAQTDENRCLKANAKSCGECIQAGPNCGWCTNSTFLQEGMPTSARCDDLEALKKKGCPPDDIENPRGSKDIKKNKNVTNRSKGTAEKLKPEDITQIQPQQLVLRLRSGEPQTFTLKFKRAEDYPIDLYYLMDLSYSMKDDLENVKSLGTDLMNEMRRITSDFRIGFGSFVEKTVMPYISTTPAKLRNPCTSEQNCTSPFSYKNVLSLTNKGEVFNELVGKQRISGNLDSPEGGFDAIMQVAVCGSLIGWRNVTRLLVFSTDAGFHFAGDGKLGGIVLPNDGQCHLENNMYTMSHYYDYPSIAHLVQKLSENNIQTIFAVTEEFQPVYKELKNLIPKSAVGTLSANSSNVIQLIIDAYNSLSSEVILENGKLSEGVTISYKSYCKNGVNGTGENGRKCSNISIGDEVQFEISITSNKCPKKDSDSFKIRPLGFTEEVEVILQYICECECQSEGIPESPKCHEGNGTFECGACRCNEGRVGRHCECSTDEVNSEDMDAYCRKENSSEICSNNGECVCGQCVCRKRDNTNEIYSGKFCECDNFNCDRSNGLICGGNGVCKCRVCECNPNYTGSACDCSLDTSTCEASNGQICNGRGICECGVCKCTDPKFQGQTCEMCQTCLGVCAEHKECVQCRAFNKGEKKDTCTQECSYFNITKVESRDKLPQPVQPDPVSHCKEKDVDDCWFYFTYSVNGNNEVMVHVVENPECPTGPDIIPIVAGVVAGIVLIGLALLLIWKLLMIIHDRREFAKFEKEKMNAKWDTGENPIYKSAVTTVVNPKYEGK", "T1 sequence (P13612 whole entry)": "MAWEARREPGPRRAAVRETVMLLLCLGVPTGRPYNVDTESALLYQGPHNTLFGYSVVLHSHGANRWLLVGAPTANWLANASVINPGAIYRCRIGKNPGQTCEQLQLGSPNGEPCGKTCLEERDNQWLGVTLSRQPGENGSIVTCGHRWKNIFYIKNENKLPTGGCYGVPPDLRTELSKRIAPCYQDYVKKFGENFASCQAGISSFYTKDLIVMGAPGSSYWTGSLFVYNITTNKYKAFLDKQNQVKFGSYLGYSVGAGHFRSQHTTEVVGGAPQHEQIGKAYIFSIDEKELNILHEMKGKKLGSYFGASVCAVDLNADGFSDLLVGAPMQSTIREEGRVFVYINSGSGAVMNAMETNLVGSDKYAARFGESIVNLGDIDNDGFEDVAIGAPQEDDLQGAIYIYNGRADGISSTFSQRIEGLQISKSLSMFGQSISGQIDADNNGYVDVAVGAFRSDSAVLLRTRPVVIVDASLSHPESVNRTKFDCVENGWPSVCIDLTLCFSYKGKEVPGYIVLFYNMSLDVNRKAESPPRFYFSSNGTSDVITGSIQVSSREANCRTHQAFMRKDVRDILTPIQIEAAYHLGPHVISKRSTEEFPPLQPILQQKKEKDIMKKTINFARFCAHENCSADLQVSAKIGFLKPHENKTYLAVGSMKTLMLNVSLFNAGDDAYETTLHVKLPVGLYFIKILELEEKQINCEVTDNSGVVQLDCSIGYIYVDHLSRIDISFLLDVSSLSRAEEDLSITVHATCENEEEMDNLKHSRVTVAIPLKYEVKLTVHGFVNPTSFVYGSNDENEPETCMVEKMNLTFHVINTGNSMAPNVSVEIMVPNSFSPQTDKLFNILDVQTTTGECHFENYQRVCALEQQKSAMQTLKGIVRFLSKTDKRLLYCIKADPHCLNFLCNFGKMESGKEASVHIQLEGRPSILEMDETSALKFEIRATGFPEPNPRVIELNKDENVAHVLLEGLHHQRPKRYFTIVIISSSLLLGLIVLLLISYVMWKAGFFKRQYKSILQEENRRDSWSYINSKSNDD", "test": "Inhibition of alpha4beta1 integrin expressed in human CCRF-CEM cells assessed as cell adhesion to fibronectin after 1 hr by fluorimetry analysis", "type": "cell-based", "method_in_brief": "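Calcein-prelabelled CCRF-CEM cells (α4β1-expressing T lymphoblast-like line) were added to plates coated with fibronectin (10 µg/mL). Incubation was 1 h at 37 °C with or without increasing compound doses (1–500 µM). Adherent cells were quantified by fluorescence, and IC50 was derived from the inhibition of adhesion.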"}, "[2]": {"target": "T1, Integrin alpha-4/beta-1", "test": "Binding affinity to alpha4beta1 integrin expressed human CCRF-CEM cells at 100 uM after 24 hrs by alexa-conjugated streptavidin-based microscopy", "type": "cell-based", "method_in_brief": "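Fibronectin-coated plates (10 µg/mL). Adherent CCRF-CEM cells were exposed to biotin-conjugated molecules at 100 µM for 24 h and washed extensively. Alexa 568-conjugated streptavidin was then added, and extracellular fluorescence on the cell surface was imaged. Controls were not pre-treated and received only fluorescent streptavidin.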"}, "[3]": {"target": "T1, Integrin alpha-4/beta-1", "test": "Induction of adhesion of alpha4beta1 integrin expressing calcein-labelled human CCRF-CEM cells to neutravidin-coated plates at 0.1 to 10 uM pre-incubated for 2 hrs measured after 1 hr by fluorimetry", "type": "cell-based", "method_in_brief": "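Neutravidin-coated plates were pre-treated with biotin-conjugated compound, then calcein-labelled CCRF-CEM cells were added. Adherent cells were quantified by calcein fluorescence. Untreated plates served as control.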"}, "[4]": {"test_system": "CCRF-CEM", "test": "Cytotoxicity against human CCRF-CEM cells at 200 uM after 24 hrs by propidium iodide-based flow cytometry", "type": "cell-based", "method_in_brief": "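CCRF-CEM cells were incubated for 24 h with increasing amounts of compound, up to 200 µM final, then stained with propidium iodide to detect dead cells by fluorescence.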"}, "[5]": {"test_system": "HUVEC", "test": "Inhibition of fibronectin adhesion into HUVEC after 1 hr by fluorimetry analysis", "type": "functional, cell-based", "settings": "Homo sapiens"}, "[6]": {"target": "T1, Integrin alpha-4/beta-1", "test": "Detachment of pre-adhered alpha4beta1 integrin expressed in calcein-labelled human CCRF-CEM cells from fibronectin at 1 to 500 uM after 24 to 48 hrs by MTT assay", "type": "cell-based"}}, "note": "The source made the active and inactive calls. The rule behind the calls is not given here."}
{"smiles": "Cc1cccc(C)c1NC(=O)Nc1ccc(CC(=O)NCCCCCCCCCCCCN)cc1", "values": [{"measurement": "IC50", "setting": "[1]", "result": 151, "unit": "µM"}]}
{"smiles": "Cc1cccc(C)c1NC(=O)Nc1ccc(CC(=O)O)cc1", "values": [{"measurement": "IC50", "setting": "[1]", "result": "> 1000", "unit": "µM"}]}
{"smiles": "Cc1cccc(C)c1NC(=O)Nc1ccc(CC(=O)Nc2ccc(OCC(=O)O)c(CCC(=O)NCCCCCCCCCCCCNC(=O)CCCC[C@@H]3SC[C@@H]4NC(=O)N[C@@H]43)c2)cc1", "values": [{"measurement": "Activity", "setting": "[2]", "result": "Active"}, {"measurement": "Activity", "setting": "[3]", "result": "Active"}, {"measurement": "Activity", "setting": "[4]", "result": "Non-toxic"}, {"measurement": "IC50", "setting": "[1]", "result": 14.1, "unit": "µM"}]}
{"smiles": "Cc1cccc(C)c1NC(=O)Nc1ccc(CC(=O)N[C@@H](CC(C)C)C(=O)N[C@@H](CC(=O)O)C(=O)N[C@H](C(=O)NCCc2ccccc2)C(C)C)cc1", "values": [{"measurement": "inhibition", "setting": "[5]", "result": "inactive"}, {"measurement": "IC50", "setting": "[1]", "result": 36.3, "unit": "µM"}]}
{"smiles": "Cc1cccc(C)c1NC(=O)Nc1ccc(CC(=O)Nc2ccc(OCC(=O)O)c(CCC(=O)NCCOCCOCCOCCOCCOCCN)c2)cc1", "values": [{"measurement": "Activity", "setting": "[6]", "result": "inactive"}, {"measurement": "IC50", "setting": "[1]", "result": 170, "unit": "µM"}]}
{"smiles": "Cc1cccc(C)c1NC(=O)Nc1ccc(CC(=O)Nc2ccc(OCC(=O)OC(C)(C)C)c(CCC(=O)O)c2)cc1", "values": [{"measurement": "IC50", "setting": "[1]", "result": 68.4, "unit": "µM"}]}
{"smiles": "Cc1cccc(C)c1NC(=O)Nc1ccc(CC(=O)Nc2ccc(OCC(=O)O)c(CCC(=O)NCCCCCCCCCCCCN)c2)cc1", "values": [{"measurement": "Activity", "setting": "[6]", "result": "Active"}, {"measurement": "IC50", "setting": "[1]", "result": 123, "unit": "µM"}]}
{"smiles": "Cc1cccc(C)c1NC(=O)Nc1ccc(CC(=O)N[C@@H](CC(C)C)C(=O)N[C@@H](CC(=O)O)C(=O)N[C@H](C(=O)NCCCCCCCCCCCCN)C(C)C)cc1", "values": [{"measurement": "inhibition", "setting": "[5]", "result": "inactive"}, {"measurement": "IC50", "setting": "[1]", "result": 2.6, "unit": "µM"}]}
{"smiles": "Cc1cccc(C)c1NC(=O)Nc1ccc(CC(=O)NCCCCCCCCCCCCNC(=O)CCCC[C@@H]2SC[C@@H]3NC(=O)N[C@@H]32)cc1", "values": [{"measurement": "Activity", "setting": "[2]", "result": "inactive"}, {"measurement": "Activity", "setting": "[3]", "result": "inactive"}, {"measurement": "Activity", "setting": "[4]", "result": "Non-toxic"}, {"measurement": "IC50", "setting": "[1]", "result": 97.7, "unit": "µM"}]}
